Compound activity (PubChem BioAssay)
Kir21 inh = inhibitors of mouse Kir2.1 inward-rectifier potassium channel; AID 1672, 2009; B-score at 10 µM; Inward rectifier potassium channel 2 (Mus musculus), P35561; 0.85% of 310,000 active; HEK293-Kir2.1, FluxOR thallium flux fluorescence; active compounds read low;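 active = fluorescence ratio B-score at or below minus 3 SD of library scores, with starting-brightness B-score within 2 SD, cut at about -4.2 in these data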;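 also: channel flux triggered by added potassium and thallium sulfate stimulus; B-score of peak minus minimum fluorescence over baseline after thallium stimulus; more negative B-score means stronger Kir2.1 block with less thallium influx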
KCNQ1 block = inhibitors of human KCNQ1 channel, primary screen, cell-based, thallium flux, high-throughput | 1.3% of 310,000 active | B-score at 10 µM | Potassium voltage-gated channel subfamily KQT member 1 (Homo sapiens), P51787 | CHO-K1 KCNQ1, FluxOR thallium flux fluorescence; active compounds read high;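 active = compounds whose thallium flux B-score, printed positive for inhibition, exceeds three library SD while starting fluorescence stays within three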;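 also: channel opened by potassium depolarization with thallium stimulus after 20 min compound exposure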
KCNQ1 act = potentiators or activators of KCNQ1 channel, primary screen, cell-based, thallium flux, high-throughput; Potassium voltage-gated channel subfamily KQT member 1 (Homo sapiens), P51787; CHO-K1 KCNQ1, thallium flux FluxOR fluorescence; active compounds read high; B-score at 10 µM; 0.35% of 310,000 active; AID 2648, 2010;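 active = fluorescence ratio B-score, a plate-corrected score, at least three library SD, with initial intensity B-score within 5 SD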
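assay system = CHO-K1 cells stably expressing KCNQ1 | medium = assay buffer, equal DMSO in all wells | timing = 37 °C overnight plating, 90-min dark dye load, 20-min compound pretreatment | measured by = kinetic FluxOR thallium fluorescence, 10-s 1-Hz baseline, 110-s post-stimulus read | measure = fluorescence change relative to baseline, converted to B score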
KCNK3 inh = human KCNK3 channel inhibitors, primary screen, CHO cells, FluxOR thallium flux, B-score; Potassium channel subfamily K member 3 (Homo sapiens), O14649; FluxOR fluorescence; active compounds read low; B-score at 10 µM; 0.84% of 340,000 active; AID 602410, 2012;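 active = B-score under library mean minus 4 SD, starting fluorescence ratio at most library mean plus 5 SD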;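 also: more negative B-score means stronger inhibition of thallium flux through KCNK3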
hERG protect = hERG rescue from dofetilide block, primary screen, cell-based, CHO-hERG, FluxOR thallium flux, dofetilide IC70; dofetilide IC70 present; activation (rescue from dofetilide block), less the hit threshold, % at 10 µM; 0.51% of 310,000 active;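 active = activation above the mean of controls blocked by dofetilide plus 5 SD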;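 also: thallium influx through hERG after potassium depolarization seen as dye fluorescence rise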
KCNK9 inh = KCNK9 potassium channel inhibitors, primary screen, HEK293 cells, thallium flux | Potassium channel subfamily K member 9 (Homo sapiens), Q9NPC2 | FluxOR thallium flux fluorescence; active compounds read low | B-score at 10 µM | 1.2% of 310,000 active | AID 488922, 2010;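 active = ratio B-score over 3 SD below the library mean, with starting fluorescence within 5 SD of its mean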;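 also: negative B-score means less thallium flux so channel inhibition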
* = called active by the depositor; i = inactive; nt = no result shown; ! = a repeat was not active. Compounds with a hit are over-represented: about 3.8% of the library has one in this group of screens.

SMILES | Kir21 inh | KCNQ1 block | KCNQ1 act | KCNK3 inh | hERG protect | KCNK9 inh
CN(C1=C(N2CCCCC2)C(=O)c2ccccc2C1=O)c1ccccc1 | 0.21 | i | i | i | -10.2 | -14.9*
CNCC[C@H](Oc1cccc2ccccc12)c1cccs1 | -9.06* | i | i | i | -9.1 | i
CN(C)c1nnnn1Cc1ccccc1 | 1.36 | i | i | i | -4.3 | i
COc1ccccc1-c1cccc([C@@H]2C[C@H]3[C@H](CON3C)CN2S(=O)(=O)c2ccccc2C)c1 | nt | nt | nt | i | nt | nt
CC(C)(C)C1=CC(O)(c2ccccc2)C=C(C(C)(C)C)C1=O | -1.76 | 8* | i | i | -12.5 | i
O=C(c1cc(F)ccc1F)C1CCCN(C(=O)c2ccc3nccnc3c2)C1 (configuration not stated) | 1.04 | i | i | i | -12.4 | i
Cc1cc(Cl)ccc1NC(=S)NCCC(c1ccccc1)c1ccccc1 | 0.07 | 11* | i | i | -12.8 | i
CCOC(=O)Cc1csc(NC(=S)NC(=O)c2ccccc2C)n1 | 2.25 | i | 16* | i | 1.9 | i
CN(C)CCCN1c2ccccc2CCc2ccc(Cl)cc21 | -6.21* | i | i | i | -8.6 | i
Cc1ccc(C(=O)Nc2ccccc2C(=O)O)cc1S(=O)(=O)NCc1ccccc1 | 0.26 | i | i | i | -7.1 | i
CC(NC(=O)CC1CCCCC1)c1ccccc1 (configuration not stated) | -0.1 | i | i | i | -5.0 | i
O=C(Nc1ccc([N+](=O)[O-])cc1Cl)c1cc(Cl)ccc1O | nt | nt | nt | i | nt | nt
CCn1c(CNc2ccccc2Cl)nnc1SCC(=O)OC1CCCCC1 | -4.49* | i | i | i | -7.2 | i
CN(C)CCNc1ncnc2oc(-c3ccccc3)c(-c3ccccc3)c12 | -4.7* | i | i | i | -7.0 | i
COc1ccccc1NC(=O)Cn1cc(C(=O)c2ccco2)c2ccccc21 | 0.1 | i | i | i | -13.0 | i
Cc1nc2ccccc2n1Cc1ccc(Cl)cc1 | 1.22 | 6* | i | i | -4.8 | i
COc1cc(-c2n[nH]c(=S)n2C(C)c2ccccc2)cc(OC)c1OC (configuration not stated) | -4.33* | i | i | i | -6.2 | i
Clc1cccc(CN2CCC(Cc3ccccc3)CC2)c1 | -7.21* | i | i | i | -14.1 | i
Cc1c(C(=O)OCC(=O)N2CC(=O)Nc3ccccc32)oc2ccc(Br)cc12 | 0.21 | i | i | i | 7.2* | i
CN(C)C(=N)c1n[nH]nc1SCc1ccc(Cl)c(Cl)c1 | 0.69 | i | i | i | -11.2 | i
O=C(NC(=S)N(CCO)Cc1ccccc1)c1cc(Br)ccc1Cl | -1.42 | i | i | i | 19.0* | i
CC(C)[C@H](NC(=O)N1CCn2c1nc1ccccc12)C(=O)N1CCCCC1 | 1.05 | i | i | i | -9.7 | i
C[C@@H]1CN([C@H](C)CO)C(=O)c2cc(NS(=O)(=O)c3cn(C)cn3)ccc2O[C@H]1CN(C)C(=O)Nc1ccccc1 | nt | nt | nt | i | nt | nt
COc1ccc(C2=C(CN(C)C)C(c3ccccc3)c3ccccc3O2)cc1 (configuration not stated) | -5.16*! | i | i | i | -4.0 | i
Oc1ccccc1CN1CCN(C(O)(c2ccccc2)c2ccccc2)CC1 | -7.28* | i | i | i | -9.9 | i
SMILES | Kir21 inh | KCNQ1 block | KCNQ1 act | KCNK3 inh | hERG protect | KCNK9 inh
COc1ccc(C(=O)N/C(=C\c2ccc3c(c2)OCO3)C(=O)N2CCOCC2)cc1 | -1.49 | i | i | i | -11.0 | i
CCCn1c(SCC(=O)NC2CCCCC2)nnc1-c1cccnc1 | -0.25 | i | i | i | -1.2 | i
O=C(NNc1nc2ccccc2s1)c1ccccc1F | 0.5 | i | i | i | -3.1 | i
Cc1ccc(NS(=O)(=O)c2c(C)ccc3nsnc23)c([N+](=O)[O-])c1 | 0.52 | i | i | i | -3.9 | i
CN(CC(=O)Nc1ccc(F)c(F)c1F)C(=O)CCN1C(=O)C2CCCCC2C1=O (configuration not stated) | nt | nt | nt | i | nt | nt
Cc1ccc(Cn2c(=N)n(CC(=O)c3ccccc3)c3ccccc32)cc1 | -8.95* | i | i | i | -30.5 | i
Cc1ccc(C2c3c(-c4ccccc4O)n[nH]c3C(=O)N2Cc2ccncc2)cc1 (configuration not stated) | -0.81 | i | i | i | 12.0* | i
O=c1oc2cc(O)ccc2cc1S(=O)(=O)c1ccccc1 | -0.41 | i | i | i | -9.1 | i
COc1ccc(S(=O)(=O)Nc2ccc3c(c2)C(=O)N([C@H](C)CO)C[C@H](C)[C@@H](CN(C)C(=O)NC2CCCCC2)O3)cc1 | nt | nt | nt | i | nt | nt
CCOC(=O)C1(Cc2ccc(Cl)cc2)CCN(C(C)Cc2ccc(O)c(OC)c2)CC1 (configuration not stated) | -0.96 | 13* | i | i | -16.2 | i
CCOc1ccccc1N(CC(=O)OC)S(C)(=O)=O | 1.05 | i | i | i | 4.6* | i
Cc1cc(C)c2nc(N3CCCN(C(=O)c4cnccn4)CC3)c(C#N)cc2c1 | -4.97* | i | i | i | -17.8 | i
O=C(Nc1nccs1)c1ccc(COc2ccc(F)cc2)o1 | 0 | i | i | i | -0.7 | i
COC(=O)c1ccc(CSc2nc3ccccc3c(=O)n2CC(C)C)o1 | -1.19 | i | i | i | -11.3 | -7.3*
COc1ccc(CCc2nnc(N)s2)cc1OC | 1.24 | i | i | i | -1.9 | i
Cc1ccsc1/C=N/N1CCN(Cc2ccccc2)CC1 | 0.04 | i | i | i | -8.1 | i
C=CCC[C@@H](Cc1ccc(F)cc1)C(=O)OC[C@@H](NC(=O)[C@@H](CC=C)CC(=O)N[C@H](CO)Cc1ccccc1)C(C)(C)C | nt | nt | nt | i | nt | nt
CCc1cc(C(=O)OC)c(NC(=O)CN2CCN(C(=O)c3ccco3)CC2)s1 | 1.69 | i | i | i | -1.9 | i
COc1ccc(C(CCNCc2ccc(N(C)C)cc2)c2ccccc2OC)cc1 (configuration not stated) | -3.35 | i | i | i | -18.6 | i
CCCc1nn2c(=O)c(C(c3cccc(Cl)c3)c3c(O)nc4sc(CCC)nn4c3=O)c(O)nc2s1 | 2.02 | i | i | i | 6.1* | i
